Test [1] deals with HT-1080. Nature of the test: Cytotoxicity as percentage of dead cells at 1 uM using Trypan Blue test on HT1080 cells. In kind it is functional, Homo sapiens. An outline of the steps:
(§1)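 HT1080 cells stably transfected to overexpress MT1-MMP, seeded at 10⁵ cells/well and kept overnight at 37 °C. Washed free of serum, then given serum-free DMEM with insulin, transferrin and selenium. Compound added at 0, 1, 5 or 10 (micromolar) to duplicate wells for 24 h. Trypsinized cells mixed 1:1 with 0.4% trypan blue for 5 min. Blue-stained and total cells counted on haemocytometer upper and lower grids. % dead = mean of duplicates minus untreated wells.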

The subject of test [2] is HT-1080. Nature of the test: Cytotoxicity as percentage of dead cells at 5 uM using Trypan Blue test on HT1080 cells. The test is classed as functional, Homo sapiens. A digest of the protocol:
as §1

Test [3] relates to HT-1080. The test is described as follows: Cytotoxicity as percentage of dead cells at 10 uM using Trypan Blue test on HT1080 cells. In kind it is functional, Homo sapiens. A digest of the protocol: as §1
In test [4] the target is T1, Interstitial collagenase (Homo sapiens, UniProt P03956).
T1 sequence (P03956 whole entry): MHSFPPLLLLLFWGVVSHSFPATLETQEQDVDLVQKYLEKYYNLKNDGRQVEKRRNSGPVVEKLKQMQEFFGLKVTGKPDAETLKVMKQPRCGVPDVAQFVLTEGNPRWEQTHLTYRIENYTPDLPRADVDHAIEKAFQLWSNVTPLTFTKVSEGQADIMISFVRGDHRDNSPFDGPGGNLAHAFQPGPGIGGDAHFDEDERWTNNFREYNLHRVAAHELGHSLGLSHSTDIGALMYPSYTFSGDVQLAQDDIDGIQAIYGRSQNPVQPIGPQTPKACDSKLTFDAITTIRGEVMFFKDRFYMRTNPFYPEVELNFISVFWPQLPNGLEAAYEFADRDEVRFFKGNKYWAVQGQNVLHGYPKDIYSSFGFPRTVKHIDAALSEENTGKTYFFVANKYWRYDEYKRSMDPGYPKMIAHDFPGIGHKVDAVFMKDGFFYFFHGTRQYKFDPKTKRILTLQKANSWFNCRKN
The test is described as follows: Inhibition of Matrix metalloprotease-1 in MMPi assay.

The target in test [5] is 72 kDa type IV collagenase (Homo sapiens, UniProt P08253). Nature of the test: Inhibition of Matrix metalloprotease-2 in MMPi assay.
Test [6] has as its target Matrix metalloproteinase-9 (Homo sapiens, UniProt P14780). The test is described as follows: Inhibition of Matrix metalloprotease-9 in MMPi assay.
For test [7], the system named is Matrix metalloproteinase-14. Nature of the test: Inhibition of Matrix metalloprotease-14 in MMPi assay.
Test [8] deals with Matrix metalloproteinase-14 (Homo sapiens, UniProt P50281). The test is described as follows: Inhibition of Matrix metalloprotease-14 in MMPi assay.

For four compounds, Dead cells and IC50 results are on record in ChEMBL document CHEMBL1144383, “A new development of matrix metalloproteinase inhibitors: twin hydroxamic acids as potent inhibitors of MMPs” (Bioorg Med Chem Lett, 2005).

Matrix metalloproteinase-9, sequence (P14780 whole entry): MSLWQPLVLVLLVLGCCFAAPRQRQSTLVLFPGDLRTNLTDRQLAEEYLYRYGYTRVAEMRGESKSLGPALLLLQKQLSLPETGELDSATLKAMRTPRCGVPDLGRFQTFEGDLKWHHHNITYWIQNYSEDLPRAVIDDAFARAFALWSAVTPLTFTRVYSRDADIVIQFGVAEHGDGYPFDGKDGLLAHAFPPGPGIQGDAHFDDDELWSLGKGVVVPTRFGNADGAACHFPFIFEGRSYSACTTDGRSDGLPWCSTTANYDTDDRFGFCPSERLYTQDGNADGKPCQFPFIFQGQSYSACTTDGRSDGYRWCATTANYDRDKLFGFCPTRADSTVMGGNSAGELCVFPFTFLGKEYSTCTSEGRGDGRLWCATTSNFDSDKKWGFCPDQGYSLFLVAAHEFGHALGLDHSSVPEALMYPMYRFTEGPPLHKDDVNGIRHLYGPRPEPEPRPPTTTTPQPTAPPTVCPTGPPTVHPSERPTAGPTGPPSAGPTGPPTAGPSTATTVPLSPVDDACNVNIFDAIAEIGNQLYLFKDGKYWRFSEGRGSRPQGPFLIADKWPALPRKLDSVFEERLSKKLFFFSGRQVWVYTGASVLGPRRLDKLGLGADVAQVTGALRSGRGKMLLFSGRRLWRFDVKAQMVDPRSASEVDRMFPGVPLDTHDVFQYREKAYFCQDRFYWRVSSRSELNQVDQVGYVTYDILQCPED
72 kDa type IV collagenase, sequence (P08253 whole entry): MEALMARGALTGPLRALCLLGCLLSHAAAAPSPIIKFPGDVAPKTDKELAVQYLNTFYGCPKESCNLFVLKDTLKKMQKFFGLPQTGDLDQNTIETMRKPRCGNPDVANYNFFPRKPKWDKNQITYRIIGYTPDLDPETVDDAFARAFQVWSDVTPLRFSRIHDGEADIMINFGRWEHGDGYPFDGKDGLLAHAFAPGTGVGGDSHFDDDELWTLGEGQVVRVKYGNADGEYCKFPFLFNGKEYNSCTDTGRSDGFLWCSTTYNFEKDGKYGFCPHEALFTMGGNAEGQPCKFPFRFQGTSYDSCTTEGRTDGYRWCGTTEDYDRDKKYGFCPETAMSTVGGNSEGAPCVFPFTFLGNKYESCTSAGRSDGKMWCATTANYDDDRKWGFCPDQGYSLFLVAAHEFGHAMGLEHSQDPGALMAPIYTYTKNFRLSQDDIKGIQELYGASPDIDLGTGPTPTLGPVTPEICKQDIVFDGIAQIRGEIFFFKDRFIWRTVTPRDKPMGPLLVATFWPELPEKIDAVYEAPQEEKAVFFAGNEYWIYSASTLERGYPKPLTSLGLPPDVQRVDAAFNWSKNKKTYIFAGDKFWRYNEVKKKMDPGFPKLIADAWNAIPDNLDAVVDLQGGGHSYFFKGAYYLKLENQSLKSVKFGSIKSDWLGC

Regarding `CC(C)ON([C@H](CCNC(=O)CCCNC(=O)c1cccc(C(=O)NCCCC(=O)NCC[C@H](C(=O)NO)N(OC(C)C)S(=O)(=O)c2ccc(-c3ccccc3)cc2)c1)C(=O)NO)S(=O)(=O)c1ccc(-c2ccccc2)cc1`, the results for the Dead cells in test [1], in test [2] and in test [3] were 0%, 5% and 10%, respectively. The IC50 in test [4] came out at 397 nM; in test [5] it was 9.8 nM; in test [6] it was 8.3 nM; in test [7] it was 34 nM.

Take `CC(C)ON([C@H](CCNC(=O)c1cccc(C(=O)NCC[C@H](C(=O)NO)N(OC(C)C)S(=O)(=O)c2ccc(-c3ccccc3)cc2)c1)C(=O)NO)S(=O)(=O)c1ccc(-c2ccccc2)cc1`: the IC50 came to 10000 nM in test [4], 197 nM in test [5], 983 nM in test [6] and 1490 nM in test [8].

As to `CC(C)ON([C@H](CCNC(=O)c1cccc(C(=O)NCC[C@H](C(=O)O)N(OC(C)C)S(=O)(=O)c2ccc(-c3ccccc3)cc2)c1)C(=O)O)S(=O)(=O)c1ccc(-c2ccccc2)cc1`, the half-maximal inhibitory concentration (IC50) in test [5] is greater than 1000 nM; in test [6] it was greater than 30000 nM.

In the case of `CC(C)ON([C@H](CCNC(=O)OCc1ccccc1)C(=O)NO)S(=O)(=O)c1ccc(-c2ccccc2)cc1`, the figures for the Dead cells in test [1], in test [2] and in test [3] were 4%, 20% and 35%, respectively. Besides, the half-inhibitory concentration (IC50) in test [4] is greater than 3000 nM.
